Experimental data: ChEMBL document CHEMBL5385953, “Antiviral Rotenoids and Isoflavones Isolated from Millettia oblata ssp. teitensis” (J Nat Prod, 2024)
Calls of active or inactive are those of the source. No cut-off for these calls is given here.

Assays:
HEp-2 [1] = assay: Cytotoxicity against human HEp-2 cells measured after 3 days by CellTiter 96 aqueous one solution assay (Rvb >100 microM); format: functional; conditions: HEp-2, 72 h, time 3 day
HEp-2 [2] = assay: Cytostatic activity against human HEp-2 cells assessed as poor cell staining at 0.8 to 4.0 uM measured after 3 days by CellTiter 96 aqueous one solution assay; format: functional, cell-based; conditions: dose 0.8-4 µM, time 3.0 day
Procedure, shortened: (§1)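 Compound-treated HEp-2 cells (grown in DMEM with 8% fetal calf serum and 292 μg/mL L-glutamine) were examined by microscopy alongside the tetrazolium viability assay. Cytostatic effects were scored as poor cell proliferation, altered cell shape or poor cell staining.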

[3] = Selectivity index, ratio of CC50 for human HEp-2 cells to IC50 for Human respiratory syncytial virus infected in human HEp-2 cells; format: toxicity, cell-based; conditions: read-out: Ratio CC50/IC50
HEp-2 [4] = assay: Cytostatic activity against human HEp-2 cells assessed as poor cell staining at 4.0 uM measured after 3 days by CellTiter 96 aqueous one solution assay; format: functional, cell-based; conditions: time 3.0 day
HEp-2 [5] = assay: Cytostatic activity against human HEp-2 cells assessed as poor cell proliferation at 100 uM measured after 3 days by CellTiter 96 aqueous one solution assay; format: functional, cell-based; conditions: time 3.0 day; procedure, shortened: as §1
HEp-2 [6] = assay: Cytostatic activity against human HEp-2 cells assessed as poor cell staining at 20 uM measured after 3 days by CellTiter 96 aqueous one solution assay; format: functional, cell-based; conditions: time 3.0 day; procedure, shortened: as §1
HEp-2 [7] = assay: Cytostatic activity against human HEp-2 cells assessed as poor cell staining at 100 uM measured after 3 days by CellTiter 96 aqueous one solution assay; format: functional, cell-based; conditions: time 3.0 day
HEp-2 [8] = assay: Cytostatic activity against human HEp-2 cells assessed as poor cell staining at 4.0 to 100 uM measured after 3 days by CellTiter 96 aqueous one solution assay; format: functional, cell-based; conditions: dose 4-100 µM, time 3.0 day

SMILES | CC50 (HEp-2 [1]) | also measured
COc1ccc2c(c1)O[C@@H]1COc3cc4c(cc3[C@@H]1C2=O)OCO4 | > 100 µM | –
COc1ccc2c(=O)c(-c3cc(OC)c4c(c3OC)OCO4)coc2c1 | > 100 µM | –
COc1cc2c(cc1OC)C(=O)[C@@]1(O)c3cc4c(cc3OC[C@H]1O2)OCO4 | > 100 µM | –
COc1cc2c(cc1OC)[C@]1(O)C(=O)c3ccc4c(c3O[C@@H]1CO2)C=CC(C)(C)O4 | – | Activity (HEp-2 [2]): Active
COc1cc2c(cc1OC)[C@@H]1C(=O)c3ccc4c(c3O[C@@H]1CO2)C=CC(C)(C)O4 [DEGUELIN] | – | selectivity ratio [3]: 61.6; Activity (HEp-2 [4]): Active
NC(=O)c1ncn([C@@H]2O[C@H](CO)[C@@H](O)[C@H]2O)n1 [RIBAVIRIN] | > 100 µM | Activity (HEp-2 [5]): Active
COc1ccc2c(c1)O[C@@H]1COc3cc4c(cc3[C@]1(O)C2=O)OCO4 | – | Activity (HEp-2 [6]): Active
COc1ccc2c(=O)c(-c3cc4c(cc3OC)OCO4)coc2c1 | – | Activity (HEp-2 [6]): Active
COc1cc2c(cc1-c1coc3c4c(c(OC)cc3c1=O)OC(C)(C)C=C4)OCO2 [ICHTHYNONE] | 91 µM | Activity (HEp-2 [6]): Active
CC(C)=CCOc1ccc(-c2coc3c4c(cc(O)c3c2=O)OC(C)(C)C=C4)cc1 | > 100 µM | Activity (HEp-2 [7]): Active
COc1c(O[C@@H]2O[C@H](CO[C@H]3O[C@H](C)[C@@H](O)[C@H](O)[C@@H]3O)[C@@H](O[C@@H]3O[C@H](CO[C@H]4O[C@H](C)[C@@H](O)[C@H](O)[C@@H]4O)[C@@H](O)[C@H](O)[C@H]3O)[C@H](O)[C@H]2O)cc2c(=O)c(-c3ccc4c(c3)OCO4)coc2c1OC | > 100 µM | –
CC(C)=CCOc1ccc(-c2coc3c4c(ccc3c2=O)OC(C)(C)C=C4)cc1 | > 100 µM | selectivity ratio [3]: > 47.6; Activity (HEp-2 [8]): Active
CC1(C)C=Cc2c(ccc3c(=O)c(-c4ccc5c(c4)OCO5)coc23)O1 | > 100 µM | –
COc1cc2c(cc1-c1coc3cc(O)ccc3c1=O)OCO2 [CUNEATIN] | > 100 µM | –
COc1ccc2c(c1)O[C@@H]1COc3c(cc(OC)c4c3OCO4)[C@@H]1C2=O | > 100 µM | –
COc1ccc2c(c1)O[C@@H]1COc3cc(OC)c(OC)cc3[C@]1(O)C2=O | – | Activity (HEp-2 [6]): Active
